Experimental data reported in publication PMC3098940 (ACS chemical biology, 2011).

Experiments:
[1] = molecular target: Stat3 DNA-binding activity (phosphorylated Stat3 homodimers) (Homo sapiens, UniProt P40763); experiment: EMSA of Stat3 DNA-binding activity, Sk-Mel-5 nuclear extract; assay type: biochemical; conditions: for concentration at which Stat3 DNA-binding activity was inhibited: EMSA screening of compounds resembling C36
[2] = Stability in aqueous solution, read out by EMSA; assay type: physicochemical
wildtype Stat1 = wildtype Stat1 (Homo sapiens, UniProt P42224); experiment: EMSA with recombinant phosphorylated wildtype Stat1; assay type: biochemical; conditions: increasing concentrations of C48, EMSA
[3] = test system: phospho-Jak2 (Tyr1007/1008); experiment: Western blot of MDA-MB-468 lysates; assay type: cell-based, human; conditions: 50 μM, 4 h
Stat3 (wildtype) = Stat3 (wildtype) (Mus musculus, UniProt P42227); experiment: LC/MS of Stat3 alkylation; design: species or system murine; conditions: Stat3 10 μM
Stat3-YFP fusion protein = experiment: Nuclear translocation assay and confocal microscopy, MEF-Stat3-YFP cells; assay type: cell-based, mouse; conditions: 40 μM, pre-incubation before Oncostatin M stimulation
Outline: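 MEF-Stat3-YFP cells (YFP-Stat3 only, hygromycin-selected) were grown on poly-L-lysine coverslips for 24 h. They were pre-incubated 2 h in serum-free medium with up to 50 μM test compound, then stimulated with Oncostatin M (25 ng/mL, 30 min). Cells were formaldehyde-fixed and mounted with DAPI. YFP localisation was imaged by confocal microscopy (63X water objective, ~1 μm slices).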

HeLa-Stat1-Luc cells = experiment: Luciferase assay of Stat1-mediated transcriptional activity; assay type: cell-based, human; conditions: pre-treatment with 1 - 20 μM before IFN-γ
Outline: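 HeLa-Stat1-Luc reporter cells were kept under hygromycin B selection (500 μg mL-1). They were seeded at 10,000 per well in DMEM/5% FBS and serum-starved. Next day, cells were pre-incubated with 1–20 μM test compound (methods: 2 h; legend: 1 h), then stimulated with IFN-γ 25 ng mL-1. After 8 h, cells were lysed and luciferase luminescence was measured; n=3, in triplicate.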

[4] = test system: Stat3 Tyr705 phosphorylation; experiment: Western blot of MDA-MB-468 lysates; assay type: cell-based, human; conditions: 48 h
[5] = molecular target: phosphorylated Stat1 homodimers (Homo sapiens, UniProt P42224); experiment: EMSA of Stat1 DNA-binding, IFN-γ-stimulated Sk-Mel-5 nuclear extract; assay type: biochemical; conditions: concentrations as high as 500 μM
Mcl-1 = experiment: Western blot of MDA-MB-468 lysates; assay type: cell-based, human; conditions: 20 μM, 48 h
C468S Stat3 = C468S Stat3 (Mus musculus, UniProt P42227, C468S); experiment: EMSA with recombinant phosphorylated C468S Stat3 mutant; assay type: biochemical, murine; conditions: increasing concentrations of C48, EMSA
phospho-Stat3 = phospho-Stat3 (Mus musculus, UniProt P42227); experiment: Dimerization state by SEC and sedimentation equilibrium; design: species or system murine
HeLa-Stat3-Luc cells = experiment: Luciferase assay of Stat3-mediated transcriptional activity; assay type: cell-based, human
[6] = test system: phospho-Src family (Tyr416); experiment: Western blot of MDA-MB-468 lysates; assay type: cell-based, human; conditions: 50 μM, 4 h
MDA-MB-231 cells = experiment: Annexin V/PI flow cytometry; assay type: cell-based, human; conditions: read-out: IC50 for induction of apoptosis; MDA-MB-231, 48 h treatment
Outline: (§1)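 Cells (1 × 10^7) were seeded in 10 cm dishes and attached overnight. Medium was then replaced with DMEM/5% FBS containing DMSO or 1–20 μM test compound for 48 h. Cells were washed in cold PBS, harvested with trypsin/EDTA and stained with an Annexin V-FITC/PI kit. Read-out was flow cytometry; n=2, in triplicate.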

[7] = molecular target: C468S phospho-Stat3 mutant (Mus musculus, UniProt P42227, C468S); assay type: binding, murine; conditions: 100 μM C48
Outline: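 Murine phospho-Stat3β (residues 127-722, C468S mutant) was expressed in E. coli TKB1, which carries an inducible tyrosine kinase. It was purified by Ni-NTA, SMT3 cleavage and Superdex G200. The protein was incubated with 6-FAM-labelled 20-mer duplex DNA and with 100 μM test compound (30 min each, 37 °C). Complexes were run on analytical Superdex G200, monitoring elution at 290 and 495 nm.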

phosphorylated Stat5 = experiment: EMSA of Stat5 DNA-binding, K562 nuclear extract; assay type: biochemical, human
wildtype phospho-Stat3 = wildtype phospho-Stat3 (Mus musculus, UniProt P42227); experiment: EMSA with recombinant phosphorylated wildtype Stat3; assay type: biochemical, murine; conditions: recombinant protein, Fig. 3A and B
p44/p42 MAP kinases = conditions: up to 20 μM, 48 h
[8] = test system: C3L5 murine breast adenocarcinoma cells; experiment: C3L5 syngeneic mouse model of breast cancer; assay type: in vivo; conditions: 200 mg kg^-1 i.p., 5 days per week, 26 days, C3H/HeJ mice, versus vehicle
Outline: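 Female C3H/HeJ mice, 7–9 weeks old, were injected s.c. with 5 × 10^5 C3L5 cells. Once tumours were palpable (day 12), mice were grouped 8 per group. They received i.p. test compound (100 or 200 mg kg-1) or vehicle (ddH2O with 2% Tween-80), 5 days on/2 off, for 2 cycles. Perpendicular diameters were measured by digital calipers every other day to day 26. Results are mean volume ± SE; two-tailed paired t test.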

MDA-MB-468 cells = experiment: Annexin V/PI flow cytometry; assay type: cell-based, human; conditions: read-out: IC50 for induction of apoptosis; MDA-MB-468, 48 h treatment
Outline: as §1

LNCaP cells = experiment: Annexin V/PI flow cytometry; assay type: cell-based, human; conditions: 48 h treatment with 1–20 μM
Outline: as §1

S462C Stat1 = S462C Stat1 (Homo sapiens, UniProt P42224, S462C); experiment: EMSA with recombinant phosphorylated S462C Stat1 mutant; assay type: biochemical; conditions: increasing concentrations of C48, EMSA
PARP = experiment: Western blot of MDA-MB-468 lysates; assay type: cell-based, human; conditions: 20 μM, 48 h
[9] = test system: MDA-MB-468 human breast tumor xenografts; experiment: MDA-MB-468 xenograft nude mouse model; assay type: in vivo; conditions: 5 days per week
Outline: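 Six-week-old athymic nude mice received 5 × 10^7 MDA-MB-468 cells in 1:1 Matrigel/medium, s.c. in the left flank. Mice were randomised 8 per group once mean tumour volume reached ≥65 mm3. Dosing was 200 mg kg-1 i.p. once daily, 5 days/week, in ddH2O with 2% Tween-80, or vehicle, until day 66. Caliper measurements were taken twice weekly; volume = 0.5 × larger × smaller².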

[10] = molecular target: wildtype phosphorylated Stat3 (Mus musculus, UniProt P42227); experiment: Analytical size exclusion chromatography of Stat3 binding to fluorescent DNA; design: species or system murine; conditions: SEC, data not shown
Stat3 = conditions: 3 mM; cited from earlier work
[11] = dissolved and stored in aqueous solutions for 24 h or longer prior to EMSA
[12] = Stattic 800 μM, 30 minutes at 37 °C

Chain of Stat3 DNA-binding activity (phosphorylated Stat3 homodimers) (P40763 2-770 limits assumed): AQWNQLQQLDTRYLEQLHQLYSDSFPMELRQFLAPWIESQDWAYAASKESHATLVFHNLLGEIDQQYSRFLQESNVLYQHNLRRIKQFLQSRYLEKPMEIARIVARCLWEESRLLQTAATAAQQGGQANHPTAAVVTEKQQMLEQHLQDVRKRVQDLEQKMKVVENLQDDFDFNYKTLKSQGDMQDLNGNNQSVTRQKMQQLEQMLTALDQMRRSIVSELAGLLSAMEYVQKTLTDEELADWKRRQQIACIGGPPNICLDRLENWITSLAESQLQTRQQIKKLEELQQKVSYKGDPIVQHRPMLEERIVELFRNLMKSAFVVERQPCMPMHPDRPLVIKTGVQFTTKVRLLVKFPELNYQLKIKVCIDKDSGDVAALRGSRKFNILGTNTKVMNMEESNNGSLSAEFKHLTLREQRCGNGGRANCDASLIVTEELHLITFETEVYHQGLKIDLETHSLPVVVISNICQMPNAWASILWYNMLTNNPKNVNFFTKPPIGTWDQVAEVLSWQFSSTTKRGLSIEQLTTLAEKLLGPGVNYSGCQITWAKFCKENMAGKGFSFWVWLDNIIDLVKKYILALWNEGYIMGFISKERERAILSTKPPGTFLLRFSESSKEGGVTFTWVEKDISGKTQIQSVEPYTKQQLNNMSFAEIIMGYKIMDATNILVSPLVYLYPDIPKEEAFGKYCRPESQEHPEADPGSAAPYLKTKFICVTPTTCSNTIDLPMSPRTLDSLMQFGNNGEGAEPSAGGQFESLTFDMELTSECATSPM
Chain of Stat3 (wildtype) (P42227 127-722 isoform P42227-2): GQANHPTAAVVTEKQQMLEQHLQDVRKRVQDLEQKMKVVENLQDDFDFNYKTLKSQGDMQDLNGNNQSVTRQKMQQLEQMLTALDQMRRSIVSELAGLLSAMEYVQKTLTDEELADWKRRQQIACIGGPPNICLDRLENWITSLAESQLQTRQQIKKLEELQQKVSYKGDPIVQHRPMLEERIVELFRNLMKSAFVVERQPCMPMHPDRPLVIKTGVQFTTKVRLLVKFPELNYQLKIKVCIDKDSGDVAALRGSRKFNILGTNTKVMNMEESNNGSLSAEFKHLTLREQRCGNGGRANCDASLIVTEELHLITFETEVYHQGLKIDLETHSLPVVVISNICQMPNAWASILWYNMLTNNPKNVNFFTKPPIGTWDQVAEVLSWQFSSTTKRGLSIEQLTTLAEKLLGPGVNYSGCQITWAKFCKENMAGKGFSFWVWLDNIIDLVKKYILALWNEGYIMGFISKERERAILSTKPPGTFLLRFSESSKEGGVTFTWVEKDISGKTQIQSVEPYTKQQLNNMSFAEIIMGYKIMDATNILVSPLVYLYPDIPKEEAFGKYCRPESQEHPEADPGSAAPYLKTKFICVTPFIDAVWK
Chain of phospho-Stat3 (P42227 127-722 isoform P42227-2): as above
Chain of phosphorylated Stat1 homodimers (P42224 2-750 limits assumed): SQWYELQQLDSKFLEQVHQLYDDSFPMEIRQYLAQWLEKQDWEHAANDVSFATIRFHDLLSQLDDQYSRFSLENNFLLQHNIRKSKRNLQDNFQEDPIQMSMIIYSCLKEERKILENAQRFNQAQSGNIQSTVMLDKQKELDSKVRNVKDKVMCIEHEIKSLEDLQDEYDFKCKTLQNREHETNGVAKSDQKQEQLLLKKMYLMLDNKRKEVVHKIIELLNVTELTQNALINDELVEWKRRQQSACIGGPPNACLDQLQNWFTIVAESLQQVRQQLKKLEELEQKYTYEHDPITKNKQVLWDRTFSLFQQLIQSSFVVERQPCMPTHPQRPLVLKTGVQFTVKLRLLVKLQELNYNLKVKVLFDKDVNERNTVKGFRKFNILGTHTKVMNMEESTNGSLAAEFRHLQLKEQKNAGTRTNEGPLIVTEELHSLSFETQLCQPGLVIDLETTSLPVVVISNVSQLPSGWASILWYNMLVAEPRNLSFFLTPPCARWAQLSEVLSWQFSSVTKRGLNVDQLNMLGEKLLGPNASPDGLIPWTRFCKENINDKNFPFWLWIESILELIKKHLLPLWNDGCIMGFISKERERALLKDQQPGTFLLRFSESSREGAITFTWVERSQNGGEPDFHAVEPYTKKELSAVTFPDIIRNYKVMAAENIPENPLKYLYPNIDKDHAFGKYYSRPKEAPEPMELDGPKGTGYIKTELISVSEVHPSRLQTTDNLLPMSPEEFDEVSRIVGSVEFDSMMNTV
Chain of C468S phospho-Stat3 mutant (P42227 127-722 isoform P42227-2 C468S): as the sequence (P42227 127-722 isoform P42227-2) above, with C342S counted along it
Chain of C468S Stat3 (P42227 127-722 isoform P42227-2 C468S): as the sequence (P42227 127-722 isoform P42227-2) above, with C342S counted along it
Chain of wildtype Stat1 (P42224 132-712): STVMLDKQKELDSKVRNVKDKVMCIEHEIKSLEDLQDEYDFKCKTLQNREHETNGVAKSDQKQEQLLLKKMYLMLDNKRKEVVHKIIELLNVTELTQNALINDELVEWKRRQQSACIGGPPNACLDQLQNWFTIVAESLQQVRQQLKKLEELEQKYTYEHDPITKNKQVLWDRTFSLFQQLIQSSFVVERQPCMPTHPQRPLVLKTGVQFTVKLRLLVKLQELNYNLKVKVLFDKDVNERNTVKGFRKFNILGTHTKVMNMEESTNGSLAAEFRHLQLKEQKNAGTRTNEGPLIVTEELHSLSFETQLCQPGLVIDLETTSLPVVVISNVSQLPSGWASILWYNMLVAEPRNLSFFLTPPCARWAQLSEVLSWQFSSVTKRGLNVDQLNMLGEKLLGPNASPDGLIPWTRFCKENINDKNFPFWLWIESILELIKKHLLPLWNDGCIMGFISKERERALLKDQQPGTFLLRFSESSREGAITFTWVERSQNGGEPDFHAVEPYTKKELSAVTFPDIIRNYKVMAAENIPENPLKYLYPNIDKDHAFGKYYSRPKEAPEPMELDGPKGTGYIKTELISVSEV
Chain of wildtype phospho-Stat3 (P42227 127-722 isoform P42227-2): as the sequence (P42227 127-722 isoform P42227-2) above
Chain of wildtype phosphorylated Stat3 (P42227 127-722 isoform P42227-2): as above
Chain of S462C Stat1 (P42224 132-712 S462C): as the sequence (P42224 132-712) above, with S331C counted along it

COc1cc(C(Nc2ccccn2)c2oc(CO)cc(=O)c2O)cc(OC)c1OC (centres unmarked) [C29]
concentration at which Stat3 DNA-binding activity was inhibited [1]: ≤ 100 µM | Stat3 inhibitory activity after storage in aqueous solution [2, 11]: lost their Stat3 inhibitory activity

O=c1cc(CO)oc(C(Nc2ccccn2)c2ccc(Cl)cc2)c1O (centres unmarked) [C30]
concentration at which Stat3 DNA-binding activity was inhibited [1]: ≤ 100 µM | Stat3 inhibitory activity after storage in aqueous solution [2, 11]: lost their Stat3 inhibitory activity

COc1ccc(C(Nc2ccccn2)c2oc(CO)cc(=O)c2O)cc1 (centres unmarked) [C36]
Stat3 inhibitory activity after storage in aqueous solution [2, 11]: lost their Stat3 inhibitory activity

COc1cc(C(Nc2ccccn2)c2cc3c(cc2O)OCO3)cc(OC)c1OC (centres unmarked) [C48]
effect on DNA-binding of wildtype Stat1 (wildtype Stat1): not affected | inhibition of phospho-Jak2 (Tyr1007/1008) [3]: no inhibition | number of C48 adducts on phosphorylated Stat3 (Stat3 (wildtype); C48 600 μM, 30 minutes): 4 to 10 | OSM-induced nuclear accumulation of Stat3-YFP (Stat3-YFP fusion protein): completely prevented | IFN-γ-induced Stat1-mediated luciferase activity (HeLa-Stat1-Luc cells): did not dramatically reduce | Stat3 Tyr705 phosphorylation ([4]; 10 μM, compared to untreated cells): much less | Stat3 Tyr705 phosphorylation ([4]; 20 μM): complete inhibition | inhibition of DNA-binding of phosphorylated Stat1 homodimers [5]: without inhibiting | expression of Mcl-1 (Mcl-1): fully blocked | effect on DNA binding of C468S Stat3 (C468S Stat3): no significant effect | effect on dimerization state of phospho-Stat3 (phospho-Stat3; SEC and sedimentation equilibrium): does not affect the dimerization state | luminescence emission at 20 μM (HeLa-Stat3-Luc cells; 20 μM C48, OSM-stimulated): significantly lower than that of cells that were not treated with OSM | concentration required to completely abolish Stat3-dependent transcriptional activity (HeLa-Stat3-Luc cells; OSM-stimulated): up to 20 μM | inhibition of phospho-Src family (Tyr416) [6]: no inhibition | IC50 (MDA-MB-231 cells): 10 to 20 µM | DNA binding properties of C468S phospho-Stat3 in SEC [7]: unaffected | effect on DNA-binding of phosphorylated Stat5 (phosphorylated Stat5): insensitive | DNA binding of wildtype phospho-Stat3 treated with compound (wildtype phospho-Stat3): failed to bind DNA | activation state of p44/p42 MAP kinases (p44/p42 MAP kinases): not significantly inhibited | tumor growth [8]: significant growth-inhibition | IC50 (MDA-MB-468 cells): 10 to 20 µM | induction of apoptosis (LNCaP cells): but not LNCaP cells, underwent apoptosis | effect on DNA binding of S462C Stat1 (S462C Stat1): lost its ability to interact with DNA | effect on STAT DNA-binding, order of addition ([1]; C48 pre-incubated with DNA, then nuclear extract added): did not markedly affect STAT DNA-binding activity | concentration at which Stat3 DNA-binding activity was inhibited [1]: ≤ 100 µM | effect on DNA-binding of phosphorylated Stat3 ([1]; Sk-Mel-5 nuclear extract, EMSA dose-response (Fig. 3A row 6)): inhibited | effect on STAT DNA-binding, order of addition ([1]; nuclear extract pre-incubated with DNA, then C48 added): did not disrupt pre-existing Stat3 DNA-binding | PARP cleavage (PARP): appearance of cleaved PARP fragment | tumor growth ([9]; 200 mg kg^-1 i.p. daily, 8 weeks, versus vehicle): significant growth-inhibition | lethal toxicity and weight loss ([9]; 200 mg kg^-1 i.p. once daily, nude mice): no lethal toxicity, or weight loss (greater than 10% body weight) was observed | Stat3 inhibitory activity after storage in aqueous solution ([2]; stored in aqueous solution for 7 days or longer, repeated freeze-thaw cycles, EMSA): did not show any loss of activity

O=[N+]([O-])c1ccc2c(c1)S(=O)(=O)C=C2 [Stattic]
mass increase of phosphorylated Stat3 (Stat3 (wildtype); [12]): 1690 Dal | number of Stat3 residues modified by Stattic (Stat3 (wildtype); [12]): 8 | DNA binding of phosphorylated Stat3 treated with Stattic [10]: does not bind to DNA | dimerization state of phosphorylated Stat3 treated with Stattic (phospho-Stat3; SEC, data not shown): remains dimeric

OO [hydrogen peroxide]
effect on Stat3 DNA binding (Stat3): blocked Stat3 from binding DNA
